Experimental data: ChEMBL document CHEMBL1799960, “Diadenosine 5',5''-(boranated)polyphosphonate analogues as selective nucleotide pyrophosphatase/phosphodiesterase inhibitors” (J Med Chem, 2010)
Calls of active or inactive are those of the source. The calls are words filed in the database; no cut-off is given here.

How the values were obtained:
[1] = biological target: P2Y purinoceptor 2 (Homo sapiens) (UniProt P41231); assay: Agonist activity at GFP tagged-human P2Y2 receptor expressed in human 1321N1 cells assessed as elevation in calcium level at 25 uM after 30 mins by fluorescence spectrophotometric analysis; assay type: functional, cell-based
[2] = biological target: T1, Ectonucleoside triphosphate diphosphohydrolase 1 (Homo sapiens) (UniProt P49961); assay: Activity of human NTPDase1 expressed in COS7 cells assessed as amount of inorganic phosphate released using ATP as the substrate at 100 uM after 15 mins by malachite green reagent method; assay type: cell-based; details: COS-7
T1 sequence (whole entry): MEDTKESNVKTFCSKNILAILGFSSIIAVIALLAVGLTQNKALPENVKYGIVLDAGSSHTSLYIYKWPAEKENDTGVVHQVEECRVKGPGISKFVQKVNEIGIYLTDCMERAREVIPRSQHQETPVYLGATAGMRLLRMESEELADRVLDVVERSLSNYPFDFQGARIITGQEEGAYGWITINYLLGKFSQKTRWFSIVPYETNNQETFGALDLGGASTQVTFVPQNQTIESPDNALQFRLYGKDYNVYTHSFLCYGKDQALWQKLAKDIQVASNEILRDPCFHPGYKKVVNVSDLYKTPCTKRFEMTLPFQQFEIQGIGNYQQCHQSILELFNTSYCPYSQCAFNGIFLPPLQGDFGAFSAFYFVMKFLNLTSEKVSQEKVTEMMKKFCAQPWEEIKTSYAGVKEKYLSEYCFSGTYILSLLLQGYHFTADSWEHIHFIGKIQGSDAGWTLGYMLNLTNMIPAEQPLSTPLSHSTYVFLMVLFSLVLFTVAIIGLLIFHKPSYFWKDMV
In short: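 Crude membrane-enriched protein extract of transiently transfected COS-7 cells, preincubated 3 min at 37 °C in Tris-Ringer buffer pH 7.3. Reaction started with 100 μM ATP, or with the analogue alone at 100 μM to test it as substrate. Stopped after 15 min with malachite green reagent; released Pi read at 630 nm. Mean ± SD, n = 3.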

[3] = biological target: T2, Ectonucleoside triphosphate diphosphohydrolase 8 (Homo sapiens) (UniProt Q5MY95); assay: Inhibition of human NTPDase8 expressed in COS7 cells assessed as amount of inorganic phosphate released using ATP as the substrate at 100 uM after 15 mins by malachite green reagent method; assay type: cell-based; details: COS-7
T2 sequence (whole entry): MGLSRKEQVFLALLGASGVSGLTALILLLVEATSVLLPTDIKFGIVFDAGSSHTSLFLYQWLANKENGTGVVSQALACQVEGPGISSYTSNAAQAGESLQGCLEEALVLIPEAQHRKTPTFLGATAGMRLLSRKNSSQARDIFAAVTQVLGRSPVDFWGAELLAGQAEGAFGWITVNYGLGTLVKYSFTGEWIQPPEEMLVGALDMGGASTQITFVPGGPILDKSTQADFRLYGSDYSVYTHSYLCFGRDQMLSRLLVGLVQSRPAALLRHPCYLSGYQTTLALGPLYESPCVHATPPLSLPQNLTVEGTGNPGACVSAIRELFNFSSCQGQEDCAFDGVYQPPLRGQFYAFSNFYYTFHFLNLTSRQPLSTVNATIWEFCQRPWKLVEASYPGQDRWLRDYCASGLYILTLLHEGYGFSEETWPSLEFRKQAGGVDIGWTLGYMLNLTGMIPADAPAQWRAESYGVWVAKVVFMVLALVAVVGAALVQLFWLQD
In short: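 Protein extracts of transfected COS-7 cells (ecto-5'-nucleotidase: 100 μM AMP substrate; NTPDases: 100 μM ATP) were preincubated 3 min at 37 °C in Tris-Ringer pH 7.3 with inhibitor at 100 μM final. After 15 min, malachite green stop; Pi read at 630 nm. Activity given as % of substrate-only control. Mean ± SD of three experiments in triplicate.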

[4] = biological target: T3, Ectonucleotide pyrophosphatase/phosphodiesterase family member 3 (Homo sapiens) (UniProt O14638); assay: Inhibition of human NPP3 expressed in COS7 cells assessed as production of p-nitrophenol using pnp-TMP as the substrate at 100 uM after 15 mins by malachite green reagent method; assay type: cell-based; details: COS-7
T3 sequence (whole entry): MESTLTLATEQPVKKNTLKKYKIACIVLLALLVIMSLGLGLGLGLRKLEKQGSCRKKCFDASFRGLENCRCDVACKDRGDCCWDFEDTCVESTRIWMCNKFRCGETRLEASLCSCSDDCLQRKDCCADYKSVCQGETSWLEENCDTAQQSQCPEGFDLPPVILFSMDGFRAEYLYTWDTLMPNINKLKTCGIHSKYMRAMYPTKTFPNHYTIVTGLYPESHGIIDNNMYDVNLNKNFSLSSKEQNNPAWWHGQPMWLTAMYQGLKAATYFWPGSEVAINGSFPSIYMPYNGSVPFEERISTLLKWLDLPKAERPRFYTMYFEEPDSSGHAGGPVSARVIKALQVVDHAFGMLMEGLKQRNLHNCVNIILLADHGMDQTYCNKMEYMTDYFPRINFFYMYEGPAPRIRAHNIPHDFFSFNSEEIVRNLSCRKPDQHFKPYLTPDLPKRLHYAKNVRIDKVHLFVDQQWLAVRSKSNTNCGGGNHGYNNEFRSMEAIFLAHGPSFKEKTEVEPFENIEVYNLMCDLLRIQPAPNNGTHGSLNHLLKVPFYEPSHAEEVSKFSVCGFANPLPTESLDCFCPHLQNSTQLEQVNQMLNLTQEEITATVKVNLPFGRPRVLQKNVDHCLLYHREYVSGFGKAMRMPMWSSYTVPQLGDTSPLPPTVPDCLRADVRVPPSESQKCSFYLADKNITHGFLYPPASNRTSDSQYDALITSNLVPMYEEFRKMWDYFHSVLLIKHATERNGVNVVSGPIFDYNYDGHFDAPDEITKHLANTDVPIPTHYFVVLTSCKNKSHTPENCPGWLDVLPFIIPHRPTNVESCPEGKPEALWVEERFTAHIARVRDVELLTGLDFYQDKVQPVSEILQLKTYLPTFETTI
In short: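 Human NPP1, NPP2 (membrane lysate or conditioned medium for the secreted form) or NPP3 from transfected COS-7 cells, preincubated 3 min at 37 °C in 50 mM Tris pH 8.5 buffer with CaCl2, NaCl and KCl. Substrate and inhibitor both at 100 μM final. pnp-TMP: p-nitrophenol read at 405 nm at 15 min. ATP or Ap5A: stopped at 30 min with perchloric acid, then HPLC. Results as % residual activity versus control; three to six experiments in triplicate.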

[5] = biological target: 5'-nucleotidase (Homo sapiens) (UniProt P21589); assay: Inhibition of human Ecto-5'-nucleotidase expressed in COS7 cells assessed as amount of inorganic phosphate released using AMP as the substrate at 100 uM after 15 mins by malachite green reagent method; details: COS-7
5'-nucleotidase (Homo sapiens), sequence (P21589 whole entry): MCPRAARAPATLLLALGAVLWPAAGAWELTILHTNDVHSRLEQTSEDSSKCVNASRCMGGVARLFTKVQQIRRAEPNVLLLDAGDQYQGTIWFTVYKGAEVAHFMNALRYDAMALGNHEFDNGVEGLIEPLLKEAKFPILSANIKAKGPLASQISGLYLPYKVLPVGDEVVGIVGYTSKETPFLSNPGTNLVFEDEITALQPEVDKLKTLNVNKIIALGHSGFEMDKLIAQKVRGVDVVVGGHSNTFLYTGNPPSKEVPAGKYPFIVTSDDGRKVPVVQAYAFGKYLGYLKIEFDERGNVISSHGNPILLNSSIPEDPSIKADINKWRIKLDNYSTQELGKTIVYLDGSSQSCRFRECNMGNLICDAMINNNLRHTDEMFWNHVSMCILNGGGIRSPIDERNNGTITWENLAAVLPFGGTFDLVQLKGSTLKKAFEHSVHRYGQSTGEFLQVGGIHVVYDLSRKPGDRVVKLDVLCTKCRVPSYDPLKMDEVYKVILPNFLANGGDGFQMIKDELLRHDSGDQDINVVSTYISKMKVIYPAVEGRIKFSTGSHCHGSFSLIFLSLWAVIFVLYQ

P2Y purinoceptor 2 (Homo sapiens), sequence (P41231 whole entry): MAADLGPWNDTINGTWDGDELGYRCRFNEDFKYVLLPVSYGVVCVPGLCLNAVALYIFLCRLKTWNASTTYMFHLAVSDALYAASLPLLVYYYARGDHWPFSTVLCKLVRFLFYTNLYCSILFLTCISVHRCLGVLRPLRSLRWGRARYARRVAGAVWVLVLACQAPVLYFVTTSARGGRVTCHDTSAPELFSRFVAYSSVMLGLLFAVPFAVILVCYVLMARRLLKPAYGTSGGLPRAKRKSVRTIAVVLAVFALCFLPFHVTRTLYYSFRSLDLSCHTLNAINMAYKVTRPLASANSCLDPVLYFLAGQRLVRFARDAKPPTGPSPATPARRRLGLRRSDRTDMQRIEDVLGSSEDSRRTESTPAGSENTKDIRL

Activity [1] | Activity [2] [%] | inhibition [3] | inhibition [4] [%] | inhibition [5] | SMILES
inactive | 1.1 | inactive | 30 | 80% | Nc1ncnc2c1ncn2[C@H]1C[C@H](O)[C@@H](COP(=O)(O)CP(=O)(O)OP(=O)(O)CP(=O)(O)OC[C@H]2O[C@@H](n3cnc4c(N)ncnc43)C[C@@H]2O)O1
inactive | 0.5 | inactive | 30 | inactive | BP(=O)(OP(=O)(O)CP(=O)(O)OC[C@H]1O[C@@H](n2cnc3c(N)ncnc32)[C@H](O)[C@@H]1O)OP(=O)(O)CP(=O)(O)OC[C@H]1O[C@@H](n2cnc3c(N)ncnc32)[C@H](O)[C@@H]1O
inactive |  | inactive | 30 | inactive | BP(=O)(OP(=O)(O)CP(=O)(O)OC[C@H]1O[C@@H](n2cnc3c(N)ncnc32)C[C@@H]1O)OP(=O)(O)CP(=O)(O)OC[C@H]1O[C@@H](n2cnc3c(N)ncnc32)C[C@@H]1O
inactive | 1.5 | inactive | 30 | 90% | Nc1ncnc2c1ncn2[C@@H]1O[C@H](COP(=O)(O)CP(=O)(O)OP(=O)(O)CP(=O)(O)OC[C@H]2O[C@@H](n3cnc4c(N)ncnc43)[C@H](O)[C@@H]2O)[C@@H](O)[C@H]1O
